How the values were obtained:
hERG (KCNH2) = hERG (KCNH2) (Homo sapiens, UniProt Q12809); test: Displacement of dofetilide from human ERG at 10 uM; conditions: probe dofetilide
Outline: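 hERG dofetilide assay, read out as percent inhibition at a single concentration of test compound.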

[1] = Half life in human liver microsomes at 1 uM; assay type: ADME, Microsome
Outline: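 Human liver microsome stability test, read out as half-life (t1/2, min) after a single low dose of compound.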

[2] = target: T1, C-C chemokine receptor type 2 (Homo sapiens, UniProt P41597); test: Displacement of [125I]MCP1 from human CCR2 at 0.30 uM preincubated 30 mins by human whole cell binding assay
Target sequence in this assay (P41597 whole entry, looked up): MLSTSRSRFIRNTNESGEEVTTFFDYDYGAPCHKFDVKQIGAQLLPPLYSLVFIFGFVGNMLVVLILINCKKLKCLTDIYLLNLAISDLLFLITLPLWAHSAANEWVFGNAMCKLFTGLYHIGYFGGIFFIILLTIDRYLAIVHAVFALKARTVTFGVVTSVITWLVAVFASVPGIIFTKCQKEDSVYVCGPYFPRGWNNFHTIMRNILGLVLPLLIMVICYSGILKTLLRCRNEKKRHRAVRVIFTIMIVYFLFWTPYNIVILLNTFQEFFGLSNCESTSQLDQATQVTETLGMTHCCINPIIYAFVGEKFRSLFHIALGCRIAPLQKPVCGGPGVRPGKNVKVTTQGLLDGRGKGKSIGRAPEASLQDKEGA

[3] = target: T1, C-C chemokine receptor type 2; test: Displacement of [125I]MCP1 from human CCR2 preincubated 30 mins by human whole cell binding assay
Outline: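 Whole cell binding to human CCR2, with a 30 min preincubation with compound.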
Target sequence in this assay (P41597 whole entry): as the sequence (P41597 whole entry, looked up) above

[4] = target: T1, C-C chemokine receptor type 2; test: Displacement of [125I]MCP1 from human CCR2 preincubated 1 hrs by human whole cell binding assay
Outline: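 Human CCR2 whole cell binding, with compound preincubated for 1 h before the binding read-out.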
Target sequence in this assay (P41597 whole entry): as the sequence (P41597 whole entry, looked up) above

[5] = Efflux ratio of permeability from basolateral to apical over apical to basolateral side of MDCK cells; assay type: ADME, cell-based, Canis lupus familiaris; conditions: dog
[6] = Apparent permeability from apical to basolateral side of MDCK cells; assay type: ADME, cell-based, Canis lupus familiaris; conditions: dog
[7] = Apparent permeability from basolateral to apical side of MDCK cells; assay type: ADME, cell-based, Canis lupus familiaris; conditions: dog
[8] = target: T1, C-C chemokine receptor type 2; test: Displacement of [125I]MCP1 from human CCR2 at 0.30 uM by human whole cell binding assay
Target sequence in this assay (P41597 whole entry, looked up): as above

[9] = target: T1, C-C chemokine receptor type 2; test: Displacement of [125I]MCP1 from human CCR2 at 0.30 uM preincubated 1 hr by human whole cell binding assay
Target sequence in this assay (P41597 whole entry, looked up): as above

Sequence of hERG (KCNH2) (Q12809 whole entry): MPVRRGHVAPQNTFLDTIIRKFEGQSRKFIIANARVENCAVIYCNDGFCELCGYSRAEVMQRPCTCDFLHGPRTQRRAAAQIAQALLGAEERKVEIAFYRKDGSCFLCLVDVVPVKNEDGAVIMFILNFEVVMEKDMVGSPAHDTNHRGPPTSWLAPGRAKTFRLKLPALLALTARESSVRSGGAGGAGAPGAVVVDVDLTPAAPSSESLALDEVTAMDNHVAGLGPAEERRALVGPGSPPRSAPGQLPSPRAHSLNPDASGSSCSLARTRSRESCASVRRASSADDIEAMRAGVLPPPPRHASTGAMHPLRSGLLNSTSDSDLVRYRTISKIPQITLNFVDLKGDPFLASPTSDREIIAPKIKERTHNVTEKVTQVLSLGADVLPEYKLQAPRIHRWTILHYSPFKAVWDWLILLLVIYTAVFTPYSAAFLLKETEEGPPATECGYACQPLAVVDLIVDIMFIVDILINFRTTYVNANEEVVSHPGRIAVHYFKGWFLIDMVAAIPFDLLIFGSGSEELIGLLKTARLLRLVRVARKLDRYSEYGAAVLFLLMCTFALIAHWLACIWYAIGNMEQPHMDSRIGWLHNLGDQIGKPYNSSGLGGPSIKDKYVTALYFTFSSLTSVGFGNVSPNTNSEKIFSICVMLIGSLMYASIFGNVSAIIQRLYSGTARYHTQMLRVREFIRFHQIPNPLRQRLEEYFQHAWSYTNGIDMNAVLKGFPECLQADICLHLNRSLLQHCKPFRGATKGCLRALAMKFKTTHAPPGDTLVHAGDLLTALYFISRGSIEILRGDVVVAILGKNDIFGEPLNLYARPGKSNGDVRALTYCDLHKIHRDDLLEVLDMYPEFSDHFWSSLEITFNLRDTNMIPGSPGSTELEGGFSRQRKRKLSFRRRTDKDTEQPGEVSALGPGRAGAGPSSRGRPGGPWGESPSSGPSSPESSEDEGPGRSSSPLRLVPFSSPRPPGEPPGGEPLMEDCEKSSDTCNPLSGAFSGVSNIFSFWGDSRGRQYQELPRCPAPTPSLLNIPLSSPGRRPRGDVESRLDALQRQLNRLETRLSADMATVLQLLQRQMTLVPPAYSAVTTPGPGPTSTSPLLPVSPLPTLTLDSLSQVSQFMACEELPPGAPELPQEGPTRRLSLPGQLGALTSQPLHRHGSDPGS

CCC(=O)N1C[C@@H]2C[C@H]1CN2C(=O)[C@@]1(C(C)C)CC[C@@H](NC2CCOCC2)C1
inhibition at 10 µM (hERG (KCNH2)): 6% | half-life at 1 µM [1]: > 120 min | Activity [2]: 28%

CO[C@@H]1COCC[C@@H]1N[C@@H]1CC[C@@](C(=O)N2C[C@@H]3C[C@H]2CN3C(=O)C2CCCC2)(C(C)C)C1
inhibition at 10 µM (hERG (KCNH2)): 6.7% | half-life at 1 µM [1]: > 120 min | IC50 [3]: 11.1 nM | IC50 [4]: 8.5 nM

CC(C)[C@]1(C(=O)N2C[C@@H]3C[C@H]2CN3C(=O)OC(C)(C)C)CC[C@@H](NC2CCOCC2F)C1 (stereo partly specified)
inhibition at 10 µM (hERG (KCNH2)): 6% | half-life at 1 µM [1]: 37.2 min | IC50 [4]: 4.2 nM

CC(C)[C@]1(C(=O)N2C[C@@H]3C[C@H]2CN3C(=O)CC2CCCC2)CC[C@@H](NC2CCOCC2F)C1 (stereo partly specified)
inhibition at 10 µM (hERG (KCNH2)): 3% | half-life at 1 µM [1]: 48 min | IC50 [3]: 14.7 nM

CC(CC(=O)N1C[C@@H]2C[C@H]1CN2C(=O)[C@@]1(C(C)C)CC[C@@H](NC2CCOCC2F)C1)C(F)(F)F (stereo partly specified)
efflux ratio [5]: 0.8 | Papp A→B [6]: 11.8 ×10⁻⁶ cm/s | inhibition at 10 µM (hERG (KCNH2)): 0% | half-life at 1 µM [1]: > 120 min | Papp B→A [7]: 10.2 ×10⁻⁶ cm/s | IC50 [3]: 12.8 nM

CC(=O)N1C[C@@H]2C[C@H]1CN2C(=O)[C@@]1(C(C)C)CC[C@@H](NC2CCOCC2)C1
inhibition at 10 µM (hERG (KCNH2)): 0% | half-life at 1 µM [1]: > 120 min | Activity [2]: 1%

CC(C)[C@]1(C(=O)N2C[C@@H]3C[C@H]2CN3C(=O)C2CCC2)CC[C@@H](NC2CCOCC2F)C1 (stereo partly specified)
inhibition at 10 µM (hERG (KCNH2)): 17% | half-life at 1 µM [1]: 21 min | IC50 [3]: 38.4 nM

CC(C)[C@]1(C(=O)N2C[C@@H]3C[C@H]2CN3C(=O)CC(C)(C)C)CC[C@@H](NC2CCOCC2)C1
inhibition at 10 µM (hERG (KCNH2)): 5.7% | half-life at 1 µM [1]: > 120 min | IC50 [4]: 36.9 nM

CC(C)[C@]1(C(=O)N2C[C@@H]3C[C@H]2CN3C(=O)CCC(F)(F)F)CC[C@@H](NC2CCOCC2)C1
inhibition at 10 µM (hERG (KCNH2)): 1% | half-life at 1 µM [1]: > 120 min | IC50 [3]: 14.6 nM

CO[C@@H]1COCC[C@@H]1N[C@@H]1CC[C@@](C(=O)N2C[C@@H]3C[C@H]2CN3C(=O)OC(C)(C)C)(C(C)C)C1
inhibition at 10 µM (hERG (KCNH2)): 0% | half-life at 1 µM [1]: > 120 min | IC50 [4]: 2.9 nM

CC(C)[C@]1(C(=O)N2C[C@@H]3C[C@H]2CN3C(=O)C2CCCC2)CC[C@@H](NC2CCOCC2F)C1 (stereo partly specified)
inhibition at 10 µM (hERG (KCNH2)): 3% | half-life at 1 µM [1]: > 120 min | IC50 [3]: 13.9 nM

CC(C)COC(=O)N1C[C@@H]2C[C@H]1CN2C(=O)[C@@]1(C(C)C)CC[C@@H](NC2CCOCC2F)C1 (stereo partly specified)
inhibition at 10 µM (hERG (KCNH2)): 0% | half-life at 1 µM [1]: 28 min | IC50 [3]: 4.3 nM

CC(C)[C@]1(C(=O)N2C[C@@H]3C[C@H]2CN3C(=O)C2CCCCC2)CC[C@@H](NC2CCOCC2)C1
inhibition at 10 µM (hERG (KCNH2)): 4% | half-life at 1 µM [1]: 93.2 min | IC50 [3]: 11.6 nM

CC(C)[C@]1(C(=O)N2CCN(C(=O)OC(C)(C)C)CC2)CC[C@@H](NC2CCOCC2)C1
Activity [8]: 24%

CC(C)[C@]1(C(=O)N2C[C@@H]3C[C@H]2CN3C(=O)NC(C)(C)C)CC[C@@H](NC2CCOCC2F)C1 (stereo partly specified)
inhibition at 10 µM (hERG (KCNH2)): 0% | half-life at 1 µM [1]: 106 min | IC50 [3]: 28 nM

CC(C)[C@]1(C(=O)N2C[C@@H]3C[C@H]2CN3C(=O)C2CC2)CC[C@@H](NC2CCOCC2)C1
inhibition at 10 µM (hERG (KCNH2)): 2.3% | half-life at 1 µM [1]: > 120 min | IC50 [3]: 130 nM

CC(C)[C@]1(C(=O)N2C[C@@H]3C[C@H]2CN3C(=O)C2CCC2)CC[C@@H](NC2CCOCC2)C1
inhibition at 10 µM (hERG (KCNH2)): 6% | half-life at 1 µM [1]: > 120 min | IC50 [4]: 32 nM

CC(C)[C@]1(C(=O)N2C[C@@H]3C[C@H]2CN3C(=O)C(C)(C)C)CC[C@@H](NC2CCOCC2)C1
inhibition at 10 µM (hERG (KCNH2)): 2% | half-life at 1 µM [1]: > 120 min | Activity [2]: 23%

CC(C)[C@]1(C(=O)N2C[C@@H]3C[C@H]2CN3C(=O)C2CCCCC2)CC[C@@H](NC2CCOCC2F)C1 (stereo partly specified)
inhibition at 10 µM (hERG (KCNH2)): 0% | half-life at 1 µM [1]: 55 min | IC50 [3]: 15.2 nM

CC(C)[C@]1(C(=O)N2C[C@@H]3C[C@H]2CN3C(=O)c2ccccc2)CC[C@@H](NC2CCOCC2F)C1 (stereo partly specified)
inhibition at 10 µM (hERG (KCNH2)): 0% | IC50 [3]: 17.5 nM

CO[C@@H]1COCC[C@@H]1N[C@@H]1CC[C@@](C(=O)N2C[C@@H]3C[C@H]2CN3C(=O)CC(C)(C)C)(C(C)C)C1
inhibition at 10 µM (hERG (KCNH2)): 0% | half-life at 1 µM [1]: > 120 min | IC50 [3]: 24.2 nM | IC50 [4]: 17 nM

CC(C)[C@]1(C(=O)N2C[C@@H]3C[C@H]2CN3C(=O)C2CCCC2)CC[C@@H](NC2CCOCC2)C1
inhibition at 10 µM (hERG (KCNH2)): 2% | half-life at 1 µM [1]: > 120 min | IC50 [4]: 12.2 nM

CC(C)[C@]1(C(=O)N2C[C@@H]3C[C@H]2CN3C(=O)OC(C)(C)C)CC[C@@H](NC2CCOCC2)C1
inhibition at 10 µM (hERG (KCNH2)): 4.8% | half-life at 1 µM [1]: > 120 min | IC50 [4]: 5 nM

CC(C)[C@]1(C(=O)N2C[C@@H]3C[C@H]2CN3C(=O)CCC(F)(F)F)CC[C@@H](NC2CCOCC2F)C1 (stereo partly specified)
efflux ratio [5]: 0.6 | Papp A→B [6]: 8.35 ×10⁻⁶ cm/s | inhibition at 10 µM (hERG (KCNH2)): 5% | half-life at 1 µM [1]: > 120 min | Papp B→A [7]: 5.3 ×10⁻⁶ cm/s | IC50 [3]: 17.3 nM

CC(CC(=O)N1C[C@@H]2C[C@H]1CN2C(=O)[C@@]1(C(C)C)CC[C@@H](NC2CCOCC2)C1)C(F)(F)F (stereo partly specified)
inhibition at 10 µM (hERG (KCNH2)): 5% | half-life at 1 µM [1]: > 120 min | IC50 [3]: 13 nM

CC(C)C(=O)N1C[C@@H]2C[C@H]1CN2C(=O)[C@@]1(C(C)C)CC[C@@H](NC2CCOCC2)C1
inhibition at 10 µM (hERG (KCNH2)): 3.7% | half-life at 1 µM [1]: > 120 min | Activity [2]: 40%

CC(OC(=O)N1C[C@@H]2C[C@H]1CN2C(=O)[C@@]1(C(C)C)CC[C@@H](NC2CCOCC2F)C1)C(F)(F)F (stereo partly specified)
inhibition at 10 µM (hERG (KCNH2)): 3% | half-life at 1 µM [1]: 26 min | IC50 [3]: 3.2 nM

CO[C@@H]1COCC[C@@H]1N[C@@H]1CC[C@@](C(=O)N2C[C@@H]3C[C@H]2CN3C(=O)C2CCC2)(C(C)C)C1
inhibition at 10 µM (hERG (KCNH2)): 4% | half-life at 1 µM [1]: > 120 min | IC50 [4]: 11.7 nM

CO[C@@H]1COCC[C@@H]1N[C@@H]1CC[C@@](C(=O)N2C[C@@H]3C[C@H]2CN3C(=O)C(C)(C)C)(C(C)C)C1
inhibition at 10 µM (hERG (KCNH2)): 6% | half-life at 1 µM [1]: > 120 min | Activity [9]: 40%

CC(C)[C@]1(C(=O)N2C[C@@H]3C[C@H]2CN3C(=O)C2CCOCC2)CC[C@@H](NC2CCOCC2)C1
inhibition at 10 µM (hERG (KCNH2)): 0% | half-life at 1 µM [1]: > 120 min | Activity [2]: 46%

CC(C)[C@]1(C(=O)N2C[C@@H]3C[C@H]2CN3C(=O)CC(C)(C)C)CC[C@@H](NC2CCOCC2F)C1 (stereo partly specified)
inhibition at 10 µM (hERG (KCNH2)): 0% | half-life at 1 µM [1]: 76 min | IC50 [3]: 39.5 nM

CC(C)[C@]1(C(=O)N2C[C@@H]3C[C@H]2CN3C(=O)OC2CCCC2)CC[C@@H](NC2CCOCC2F)C1 (stereo partly specified)
inhibition at 10 µM (hERG (KCNH2)): 0% | half-life at 1 µM [1]: 17 min | IC50 [3]: 3.1 nM

CO[C@@H]1COCC[C@@H]1N[C@@H]1CC[C@@](C(=O)N2C[C@@H]3C[C@H]2CN3C(=O)c2ccccc2)(C(C)C)C1
inhibition at 10 µM (hERG (KCNH2)): 7.8% | half-life at 1 µM [1]: 94.2 min | IC50 [3]: 12 nM | IC50 [4]: 6.5 nM

CO[C@@H]1COCC[C@@H]1N[C@@H]1CC[C@@](C(=O)N2CCN(C(=O)OC(C)(C)C)CC2)(C(C)C)C1
IC50 [4]: 251 nM

CC(OC(=O)N1C[C@@H]2C[C@H]1CN2C(=O)[C@@]1(C(C)C)CC[C@@H](NC2CCOCC2)C1)C(F)(F)F (stereo partly specified)
inhibition at 10 µM (hERG (KCNH2)): 2% | half-life at 1 µM [1]: 78 min | IC50 [3]: 3.5 nM

CC(C)[C@]1(C(=O)N2C[C@@H]3C[C@H]2CN3C(=O)N2CCCCC2)CC[C@@H](NC2CCOCC2F)C1 (stereo partly specified)
inhibition at 10 µM (hERG (KCNH2)): 0% | IC50 [3]: 75.9 nM
